{"data": "Results collected from several papers", "LRRK2 G2019S": "Leucine-rich repeat serine/threonine-protein kinase 2 (LRRK2, Homo sapiens, UniProt Q5S007, G2019S)", "LRRK2": "Leucine-rich repeat serine/threonine-protein kinase 2 (LRRK2, Homo sapiens, UniProt Q5S007)", "note": "Protocols differ between the studies behind these lines."}
{"Structure (SMILES)": "CC#CC(=O)N1CCC[C@H]1c1nc(-c2ccc(C(=O)Nc3ccccn3)cc2)c2c(N)nccn12", "target": "LRRK2 G2019S", "effect on": "enzyme activity", "mode": "inhibitor", "tested at": "1 µM", "quantity": "inhibition", "result": "0%"}
{"Structure (SMILES)": "C1=C/COCc2cc(ccc2OCCN2CCCC2)Nc2nccc(n2)-c2cccc(c2)COC/1", "target": "LRRK2", "effect on": "binding", "tested at": "0.1 µM", "quantity": "remaining binding", "result": "100%"}
{"Structure (SMILES)": "C[C@H]1CC[C@H](n2c3cnccc3c3cnc(Nc4ccc5c(n4)CCN(C(=O)CO)C5)nc32)CC1", "target": "LRRK2", "effect on": "cell-free assay", "tested at": "1 µM", "quantity": "remaining signal", "result": "28%"}
{"Structure (SMILES)": "Cc1cc(O)c(-c2ccc([C@@H](C)CN(C)C)cc2)c2c1[nH]c(=O)c1sccc12", "target": "LRRK2", "effect on": "enzyme activity", "mode": "inhibitor", "tested at": "0.1 µM", "quantity": "inhibition", "result": "-15.8%"}
{"Structure (SMILES)": "COc1ccc2[nH]c3c4[nH]c5ccc(OC)cc5c4c4c(c3c2c1)C(=O)NC4=O", "target": "LRRK2 G2019S", "effect on": "binding", "tested at": "1 µM", "quantity": "remaining binding", "result": "2.6%"}
{"Structure (SMILES)": "CCCCC(=O)Nc1ccc(-c2ccc3ncn(CCC)c(=O)c3c2)cn1", "target": "LRRK2", "effect on": "binding", "method": "competition with immobilised ligand", "tested at": "0.5 µM", "quantity": "remaining binding", "result": "100%"}
{"Structure (SMILES)": "C[C@]1(O)CCCN(c2nc(Nc3ccc(S(=O)(=O)N[C@H]4CC[C@H](CN5CCN(c6ccc(C7CCC(=O)NC7=O)cc6F)CC5)CC4)cc3F)ncc2C(F)(F)F)C1 (stereo partly drawn)", "target": "LRRK2 G2019S", "effect on": "binding", "method": "competition with immobilised ligand", "tested at": "1 µM", "quantity": "remaining binding", "result": "39%"}
{"Structure (SMILES)": "CN1CCN(C(=O)c2ccc(NC(=O)Nc3ccc(N(C)c4ccnc(Nc5ccc(CS(C)(=O)=O)cc5)n4)cc3)cc2)CC1", "target": "LRRK2 G2019S", "effect on": "binding", "tested at": "1 µM", "quantity": "remaining binding", "result": "71%"}
{"Structure (SMILES)": "CNS(=O)(=O)c1ccc(Nc2ncc(C(F)(F)F)c(N3CCC[C@](C)(O)C3)n2)c(C)c1", "target": "LRRK2", "effect on": "binding", "method": "competition with immobilised ligand", "tested at": "1 µM", "quantity": "remaining binding", "result": "12%"}
{"Structure (SMILES)": "Cc1ccc(NC(=O)c2ccnc(C(F)(F)F)c2)cc1-c1cc(OCCO)nc(N2CCOCC2)c1", "target": "LRRK2", "effect on": "binding", "tested at": "1 µM", "quantity": "remaining binding", "result": "100%"}
{"Structure (SMILES)": "CC(C)S(=O)(=O)c1ccc2nccc(Nc3ccc4sc(C5CCCC5)nc4c3)c2c1", "target": "LRRK2", "effect on": "enzyme activity", "mode": "inhibitor", "tested at": "1 µM", "quantity": "activity vs control", "result": "120%"}
{"Structure (SMILES)": "Cc1cc(S(=O)(=O)N[C@H]2CC[C@H](CN3CCN(c4ccc(C5CCC(=O)NC5=O)cc4F)CC3)CC2)ccc1Nc1ncc(C(F)(F)F)c(N2CCC[C@](C)(O)C2)n1 (stereo partly drawn)", "target": "LRRK2", "effect on": "binding", "method": "competition with immobilised ligand", "tested at": "1 µM", "quantity": "remaining binding", "result": "6.6%"}
